This is a sample that favours compounds with a hit; in the whole collection about 2.4% have one here.
STEP inh: STEP phosphatase inhibitors, primary screen, biochemical, fluorescence intensity, uHTS; Tyrosine-protein phosphatase non-receptor type 5 (Homo sapiens), P54829; recombinant STEP, OMFP fluorogenic substrate; inhibition, % at 20 µM; 360,000 tested, 0.25% active;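 active means inhibition at 20 µM, scaled per plate between control wells, above about 37%, limit read from the data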;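 further: 0% = DMSO with enzyme and substrate and 100% = substrate only without enzyme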
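medium = Bis-Tris buffer pH 6.0, 2.5 mM DTT, 0.005% Tween 20 | test system = STEP (striatal-enriched tyrosine phosphatase) enzyme, cell-free | measure = normalized % inhibition | compound dosing = 20 µM, 1% DMSO | also added = 25 µM OMFP | schedule = reaction 20 min, ambient temperature | measured by = fluorescence read at 480 nm ex / 540 nm em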
DNMT1 inh: human DNMT1 methyltransferase inhibitors, primary screen, biochemical, molecular beacon, fluorescence, HinP1I cleavage, uHTS; 360,000 tested, 0.83% active; AID 588458, 2011; inhibition (reported as % activation of signal), % at 10 µM; in the data active means inhibition above about 50%
LMPTP block: LMPTP phosphatase inhibitors, primary screen, biochemical, fluorescence intensity, uHTS. 360,000 tested, 0.22% active. Low molecular weight phosphotyrosine protein phosphatase (Homo sapiens), P24666. inhibition, % at 20 µM. recombinant LMPTP-A, OMFP fluorogenic substrate;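 active means compounds that cut the enzyme signal by at least half of the control window in the single-dose screen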;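 further: plate controls were DMSO wells with enzyme plus substrate for no effect and substrate without enzyme for full effect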
Target sequence (P24666 whole entry, looked up): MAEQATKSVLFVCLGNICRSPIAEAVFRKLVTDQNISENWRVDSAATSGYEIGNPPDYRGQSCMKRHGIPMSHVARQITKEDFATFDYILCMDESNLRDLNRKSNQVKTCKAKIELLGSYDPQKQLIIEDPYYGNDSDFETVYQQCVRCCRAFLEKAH
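Assay system: LMPTP-A, protein tyrosine phosphatase of low molecular weight / Medium: pH 6.0 Bis-Tris buffer with DTT and Triton X-100 / Schedule: 50 min enzyme reaction at room temperature, protected from light / Measured by: endpoint fluorescence intensity from OMFP dephosphorylation / Read-out basis: % inhibition relative to no-enzyme and uninhibited control wells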
SUMO1-SIM PPI: modulators of SUMO1 protein-protein interactions, primary screen, biochemical, uHTS. Small ubiquitin-related modifier 1 (Homo sapiens), P63165. SUMO1 binding to a labelled peptide, TR-FRET, 1 h. inhibition, % at 20 µM. 360,000 tested, 0.33% active; in the data active means inhibition above about 37%
Target sequence (P63165 whole entry, looked up): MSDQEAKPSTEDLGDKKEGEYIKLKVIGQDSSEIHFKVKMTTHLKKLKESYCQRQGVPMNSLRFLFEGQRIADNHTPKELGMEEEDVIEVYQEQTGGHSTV
Scp-1 inhibitor: Scp-1 phosphatase inhibitors, primary screen, biochemical, colorimetric, uHTS. Carboxy-terminal domain RNA polymerase II polypeptide A small phosphatase 1 (Homo …. Recombinant Scp1, phosphopeptide, malachite green phosphate absorbance. inhibition, % at 20 µM. 340,000 tested, 0.88% active;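 active means inhibition above about 50% at 20 µM, limit read from the data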;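 further: plate controls were DMSO wells with enzyme for no effect and wells lacking enzyme for full effect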
Target sequence (Q9GZU7 76-261 limits assumed): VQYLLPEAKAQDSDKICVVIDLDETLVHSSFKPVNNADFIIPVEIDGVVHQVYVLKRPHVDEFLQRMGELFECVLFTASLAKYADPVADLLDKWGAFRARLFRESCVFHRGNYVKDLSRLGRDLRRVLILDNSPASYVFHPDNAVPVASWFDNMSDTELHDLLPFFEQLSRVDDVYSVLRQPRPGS
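Test system: SCP-1 phosphatase catalytic domain, residues 76-261 | Compound dosing: One concentration, 20 µM, with 1.0% DMSO | Schedule: 45 min room-temperature reaction, 5 min colour, 30 min stabiliser | Detection: Absorbance at 630 nm | Read-out basis: % inhibition of SCP-1 phosphate liberation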
NadD inh: inhibitors of S. aureus NadD, primary screen, biochemical, colorimetric, uHTS | 360,000 tested, 0.78% active | Nicotinate-nucleotide adenylyltransferase NadD (Staphylococcus aureus N315) | purified NadD enzyme, colorimetric absorbance read-out | inhibition, % at 20 µM | AID 602399, 2012; in the data active means inhibition above about 26%
* hit, by the source's call.

For CCC1Nc2ncnc(N3CCc4ccccc4C3)c2N(Cc2ccc(Br)cc2)C1=O (centres undefined) the results were STEP inh 1, DNMT1 inh -21, LMPTP block 2, SUMO1-SIM PPI 2 and NadD inh 19.
`O=C1CC(SC(=S)C2CCCC2=O)C(=O)N1` (centres undefined) gave STEP inh 12, DNMT1 inh 69*, LMPTP block 1, SUMO1-SIM PPI 30 and NadD inh 0.
Nc1c2ccccc2nc2ccccc12 was read as STEP inh 0, DNMT1 inh 76*, LMPTP block 19, SUMO1-SIM PPI -31, Scp-1 inhibitor -2 and NadD inh 3.
For Clc1cccc(-c2nc(NCc3cccnc3)c3ccccc3n2)c1 the results were STEP inh -1, DNMT1 inh -10, LMPTP block 42, SUMO1-SIM PPI 10, Scp-1 inhibitor -4 and NadD inh -3.
CC1(C)C[C@H]2C3=CCC4[C@@]5(C)CC[C@H](O)[C@](C)(CO)C5CC[C@@]4(C)[C@]3(C)C[C@H]3O[C@@H]1[C@H](O)[C@]32CO (some centres undefined) was read as STEP inh -3, DNMT1 inh 5, LMPTP block -1, SUMO1-SIM PPI 47*, Scp-1 inhibitor -4 and NadD inh 1.
CC(C)c1ccccc1NC(=O)COC(=O)CCN1C(=O)/C(=C\C=C\c2ccccc2)SC1=S was read as STEP inh 3, DNMT1 inh -3, LMPTP block 4, SUMO1-SIM PPI -2, Scp-1 inhibitor -7 and NadD inh 22.
For Cc1ccc(-n2c(=O)[nH]cc(C(=O)N3CCc4ccccc43)c2=O)cc1 the results were STEP inh 3, DNMT1 inh 2, LMPTP block -1, SUMO1-SIM PPI 2, Scp-1 inhibitor -6 and NadD inh 6.
O=C1C=CC(=O)c2c(O)c(N3CCN(CCO)CC3)c(Cl)c(O)c21 was read as STEP inh 27, DNMT1 inh 103*, LMPTP block 76*, SUMO1-SIM PPI 91*, Scp-1 inhibitor 73* and NadD inh 50*.
Screening COc1cccc(/C=N/NC(=O)c2cc3c(OC)cccc3[nH]2)c1O returned STEP inh 1, DNMT1 inh 5, LMPTP block -1, SUMO1-SIM PPI 51*, Scp-1 inhibitor -11 and NadD inh -1.
Screening COC(=O)c1ccc(/C=N/NC(=O)C(=O)NCc2ccccc2)cc1 returned STEP inh 5, DNMT1 inh -10, LMPTP block 3, SUMO1-SIM PPI 7, Scp-1 inhibitor -11 and NadD inh -3.
Screening Cc1cccc(Nc2cc(C)c3c(O)cccc3n2)c1C returned STEP inh 5, DNMT1 inh -29, LMPTP block 69*, SUMO1-SIM PPI -4, Scp-1 inhibitor -12 and NadD inh 9.
Screening CC[N+](C)(C)CC/C=C1/c2ccccc2Sc2ccc(Cl)cc21 returned STEP inh 0, DNMT1 inh 2, LMPTP block -1, SUMO1-SIM PPI -1, Scp-1 inhibitor 5 and NadD inh 2.
`COc1ccc2sc3cccc(NCCN(C)C)c3c(=O)c2c1` gave STEP inh 3, DNMT1 inh 56*, LMPTP block 1, SUMO1-SIM PPI -45 and NadD inh -5.
For Cn1c(C(=O)OC(C(=O)NCC2CCCO2)c2cccnc2)cc2sccc21 (centres undefined) the results were STEP inh 0, DNMT1 inh 2, LMPTP block 2, SUMO1-SIM PPI -6, Scp-1 inhibitor 57* and NadD inh -1.
CCOc1ccc(-c2cc(CCCC(=O)Nc3cccc(OC)c3)no2)cc1 was read as STEP inh 0, DNMT1 inh -10, LMPTP block 1, SUMO1-SIM PPI -2, Scp-1 inhibitor 2 and NadD inh -4.
Cc1ccc(/C(=N/Nc2nc3ccccc3s2)C2=C(O)c3ccccc3C2=O)cc1 was read as STEP inh -6, DNMT1 inh -43, LMPTP block 1, SUMO1-SIM PPI 5, Scp-1 inhibitor -11 and NadD inh 34*.
COc1cccc(Cn2cnc3c(NS(=O)(=O)c4cccc(Cl)c4Cl)c(C)c(C)cc32)c1 was read as STEP inh -2, DNMT1 inh -17, LMPTP block 3, SUMO1-SIM PPI -3, Scp-1 inhibitor 9 and NadD inh 30*.
`CCOC(=O)C1=C(C)N(C)C(=O)NC1c1cccc(O)c1` (centres undefined) gave STEP inh -1, DNMT1 inh -1, LMPTP block 0, SUMO1-SIM PPI 56*, Scp-1 inhibitor 3 and NadD inh 1.
For O=C1c2cccc3c(O)ccc(c23)C(=O)N1c1ccc(Cl)cc1 the results were STEP inh -8, DNMT1 inh 32, LMPTP block -4, SUMO1-SIM PPI -111, Scp-1 inhibitor -4 and NadD inh -7.
CC(=O)Nc1ccc(N(C(=O)c2cnccn2)C(C(=O)NC2CCCCC2)c2ccc(F)cc2)cc1 (centres undefined) was read as STEP inh -2, DNMT1 inh 0, LMPTP block -1, SUMO1-SIM PPI 3, Scp-1 inhibitor 2 and NadD inh -4.
`N#Cc1c(NC(=O)c2ccc(Br)o2)n(-c2ccccc2)c2nc3ccccc3nc12` gave STEP inh 5, DNMT1 inh 51*, LMPTP block 10, SUMO1-SIM PPI 36, Scp-1 inhibitor 25 and NadD inh 8.
Screening COC(=O)C(C)Sc1n[nH]c(=S)s1 (centres undefined) returned STEP inh -1, DNMT1 inh -2, LMPTP block 0, SUMO1-SIM PPI 1, Scp-1 inhibitor 3 and NadD inh 2.
For CCC(=O)Nc1nonc1-c1nc2ccccc2n1Cc1ccc(Cl)c(Cl)c1 the results were Scp-1 inhibitor 56*.
`COc1ccc(CCNc2ccc(C(CC(N)=O)NC(=O)c3ccc(Br)cc3)cc2[N+](=O)[O-])cc1` (centres undefined) gave STEP inh 3, DNMT1 inh 44, LMPTP block 2, SUMO1-SIM PPI -7, Scp-1 inhibitor 1 and NadD inh 11.
